# From ChEMBL document CHEMBL1821590, “Novel dihydropyrimidines and its pyrazole derivatives: synthesis and pharmacological screening” (Eur J Med Chem, 2011)
# Tests used:
# Type in all cases: functional
# [1] = tested on: Bacillus subtilis; assay: Antimicrobial activity against Bacillus subtilis at 100 ug/ml by agar plate diffusion technique; conditions: read-out: IZ
# Summary of the method: (§1)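 Agar plate diffusion against E. coli, P. aeruginosa, S. aureus and B. subtilis, with compounds at 25, 50 and 100 µg/mL. Streptomycin as standard.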
# [2] = tested on: Candida albicans; assay: Antimicrobial activity against Candida albicans at 50 ug/ml by paper disc method; conditions: read-out: IZ
# Summary of the method: (§2)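 Paper disc method against A. niger and C. albicans, with compounds at 25, 50 and 100 µg/mL. Amphotericin-B as standard.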
# [3] = tested on: Aspergillus niger; assay: Antimicrobial activity against Aspergillus niger at 100 ug/ml by paper disc method; conditions: read-out: IZ; summary of the method: as §2
# [4] = Antioxidant activity assessed as nitric oxide radical scavenging activity after 150 mins
# Summary of the method: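 10 mM sodium nitroprusside (4 mL), PBS pH 7.4 (1 mL) and sample or ascorbic acid in DMSO (1 mL, 12.5–100 µg/mL), incubated 150 min at 25 °C. Nitrite detected with sulphanilic acid (5 min) then naphthylethylenediamine (30 min, diffused light). Read at […]. Triplicate. % inhibition = [1 − (Vt/Vc)] × 100. IC50 derived from it.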
# [5] = Antiinflammatory activity assessed as inhibition of albumin denaturation at 100 ug/ml by UV-visible spectrophotometry
# Summary of the method: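 Compounds dissolved in minimal DMF, diluted in PBS pH 7.4 (final DMF <2.5%). 1 mL test solution (100 µg/mL) plus 1 mL 1% albumin in PBS, 15 min at 27 ± 1 °C, then heated 10 min at 60 ± 1 °C. After cooling, turbidity read at 660 nm. % inhibition = [(Vt/Vc) − 1] × 100 against a no-drug control. Triplicate, averaged. Diclofenac standard.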
# [6] = Antioxidant activity assessed as potassium ferricyanide ion reducing power after 20 mins
# Summary of the method: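 Oyaizu method. Samples or ascorbic acid in DMF (12.5–100 µg/mL) mixed with 0.2 M phosphate buffer pH 6.6 and 1% potassium ferricyanide, 20 min at 50 °C. 10% TCA added, centrifuged. Supernatant mixed with water and 0.1% FeCl3, read at 700 nm. % = [(Vt/Vc) − 1] × 100. IC50 derived.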
# [7] = tested on: Escherichia coli; assay: Antimicrobial activity against Escherichia coli at 100 ug/ml by agar plate diffusion technique; conditions: read-out: IZ; summary of the method: as §1
# [8] = tested on: Escherichia coli; assay: Antimicrobial activity against Escherichia coli at 25 ug/ml by agar plate diffusion technique; conditions: read-out: IZ; summary of the method: as §1
# [9] = tested on: Pseudomonas aeruginosa; assay: Antimicrobial activity against Pseudomonas aeruginosa at 25 ug/ml by agar plate diffusion technique; conditions: read-out: IZ; summary of the method: as §1
# [10] = tested on: Metaphire posthuma; assay: Anthelmintic activity against Pheretima posthuma assessed as time taken for complete parasite paralysis at 0.5% w/v
# Summary of the method: (§3)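 Earthworms (Pheretima posthuma) exposed to test solutions at 0.1, 0.2 and 0.5% w/v; time in minutes to complete paralysis (worms motionless) recorded. Albendazole as standard. Mean of three determinations ± S.D.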
# [11] = tested on: Pseudomonas aeruginosa; assay: Antimicrobial activity against Pseudomonas aeruginosa at 100 ug/ml by agar plate diffusion technique; conditions: read-out: IZ; summary of the method: as §1
# [12] = tested on: Metaphire posthuma; assay: Anthelmintic activity against Pheretima posthuma assessed as time taken for parasite death at 0.2% w/v
# Summary of the method: (§4)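 Earthworms (Pheretima posthuma, spelled Perituma posthuma in text) exposed to test compounds at 0.1, 0.2 and 0.5% w/v. Albendazole served as standard, with an untreated control. Paralysis was recorded as the time until worms became motionless, then time to death was recorded, in minutes. Each value is the mean of three determinations with S.D.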
# [13] = tested on: Bacillus subtilis; assay: Antimicrobial activity against Bacillus subtilis at 50 ug/ml by agar plate diffusion technique; conditions: read-out: IZ; summary of the method: as §1
# [14] = tested on: Aspergillus niger; assay: Antimicrobial activity against Aspergillus niger at 25 ug/ml by paper disc method; conditions: read-out: IZ; summary of the method: as §2
# [15] = Antioxidant activity assessed as inhibition of lipid peroxidation using egg lecithin liposomes incubated for 1 hr
# Summary of the method: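 Egg lecithin (3 mg/mL, phosphate buffer pH 7.4) sonicated 10 min to form liposomes. Sample or ascorbic acid (12.5–100 µg/mL) added. Peroxidation induced with FeCl3 and L-ascorbic acid, 1 h at 37 °C. Stopped with HCl/TCA/TBA/BHA, boiled 15 min, centrifuged, supernatant read at 532 nm. Triplicate. % inhibition vs control. IC50 derived.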
# [16] = tested on: Candida albicans; assay: Antimicrobial activity against Candida albicans at 25 ug/ml by paper disc method; conditions: read-out: IZ; summary of the method: as §2
# [17] = tested on: Staphylococcus aureus; assay: Antimicrobial activity against Staphylococcus aureus at 25 ug/ml by agar plate diffusion technique; conditions: read-out: IZ; summary of the method: as §1
# [18] = tested on: Metaphire posthuma; assay: Anthelmintic activity against Pheretima posthuma assessed as time taken for parasite death at 0.1% w/v; summary of the method: as §4
# [19] = Antioxidant activity assessed as hydrogen peroxide scavenging activity after 10 mins
# Summary of the method: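 H2O2 (20 mM) in PBS pH 7.4. 1 mL of sample or ascorbic acid in methanol (12.5–100 µg/mL) added to 2 mL H2O2 solution. A230 read after 10 min. % inhibition = [1 − (Vt/Vc)] × 100. Triplicate, averaged. IC50 derived from % inhibition across concentrations.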
# [20] = tested on: Bacillus subtilis; assay: Antimicrobial activity against Bacillus subtilis at 25 ug/ml by agar plate diffusion technique; conditions: read-out: IZ; summary of the method: as §1
# [21] = tested on: Metaphire posthuma; assay: Anthelmintic activity against Pheretima posthuma assessed as time taken for parasite death at 0.5% w/v; summary of the method: as §4
# [22] = tested on: Pseudomonas aeruginosa; assay: Antimicrobial activity against Pseudomonas aeruginosa at 50 ug/ml by agar plate diffusion technique; conditions: read-out: IZ; summary of the method: as §1
# [23] = tested on: Metaphire posthuma; assay: Anthelmintic activity against Pheretima posthuma assessed as time taken for complete parasite paralysis at 0.1% w/v; summary of the method: as §3
# [24] = tested on: Candida albicans; assay: Antimicrobial activity against Candida albicans at 100 ug/ml by paper disc method; conditions: read-out: IZ; summary of the method: as §2
# [25] = tested on: Metaphire posthuma; assay: Anthelmintic activity against Pheretima posthuma assessed as time taken for complete parasite paralysis at 0.2% w/v; summary of the method: as §3
# [26] = tested on: Escherichia coli; assay: Antimicrobial activity against Escherichia coli at 50 ug/ml by agar plate diffusion technique; conditions: read-out: IZ; summary of the method: as §1
# [27] = tested on: Staphylococcus aureus; assay: Antimicrobial activity against Staphylococcus aureus at 50 ug/ml by agar plate diffusion technique; conditions: read-out: IZ; summary of the method: as §1
# [28] = tested on: Aspergillus niger; assay: Antimicrobial activity against Aspergillus niger at 50 ug/ml by paper disc method; conditions: read-out: IZ; summary of the method: as §2
# [29] = tested on: Staphylococcus aureus; assay: Antimicrobial activity against Staphylococcus aureus at 100 ug/ml by agar plate diffusion technique; conditions: read-out: IZ; summary of the method: as §1
compound,measurement,setting,value
CCOC(=O)c1cnn(-c2nc(-c3cccc(O)c3O)c(C#N)c(=O)n2C)c1N,zone of inhibition at 100 µg/mL,[1],21.8 mm
same,zone of inhibition at 50 µg/mL,[2],13.3 mm
same,zone of inhibition at 100 µg/mL,[3],17.2 mm
same,IC50,[4],58 µg/mL
same,inhibition,[5],57.6%
same,IC50,[6],41 µg/mL
same,zone of inhibition at 100 µg/mL,[7],22.9 mm
same,zone of inhibition at 25 µg/mL,[8],13.1 mm
same,zone of inhibition at 25 µg/mL,[9],10.3 mm
same,Time,[10],53.34 min
same,zone of inhibition at 100 µg/mL,[11],20.3 mm
same,Time,[12],75.78 min
same,zone of inhibition at 50 µg/mL,[13],15.1 mm
same,zone of inhibition at 25 µg/mL,[14],9.48 mm
same,IC50,[15],49 µg/mL
same,zone of inhibition at 25 µg/mL,[16],10.4 mm
same,zone of inhibition at 25 µg/mL,[17],12.7 mm
same,Time,[18],70.56 min
same,IC50,[19],53 µg/mL
same,zone of inhibition at 25 µg/mL,[20],14.4 mm
same,Time,[21],60.74 min
same,zone of inhibition at 50 µg/mL,[22],12.8 mm
same,Time,[23],60.22 min
same,zone of inhibition at 100 µg/mL,[24],17.7 mm
same,Time,[25],65.54 min
same,zone of inhibition at 50 µg/mL,[26],16 mm
same,zone of inhibition at 50 µg/mL,[27],16.1 mm
same,zone of inhibition at 50 µg/mL,[28],11.7 mm
same,zone of inhibition at 100 µg/mL,[29],20.3 mm
Cn1c(NN)nc(-c2ccccc2O)c(C#N)c1=O,zone of inhibition at 100 µg/mL,[1],22.2 mm
same,zone of inhibition at 50 µg/mL,[2],12.5 mm
same,zone of inhibition at 100 µg/mL,[3],16.5 mm
same,IC50,[4],46 µg/mL
same,inhibition,[5],34.4%
same,IC50,[6],38 µg/mL
same,zone of inhibition at 100 µg/mL,[7],11.2 mm
same,zone of inhibition at 25 µg/mL,[8],8.39 mm
same,zone of inhibition at 25 µg/mL,[9],7.27 mm
same,Time,[10],30.13 min
same,zone of inhibition at 100 µg/mL,[11],13 mm
same,Time,[12],37.1 min
same,zone of inhibition at 50 µg/mL,[13],13.8 mm
same,zone of inhibition at 25 µg/mL,[14],8.24 mm
same,IC50,[15],34 µg/mL
same,zone of inhibition at 25 µg/mL,[16],9.62 mm
same,zone of inhibition at 25 µg/mL,[17],10.6 mm
same,Time,[18],50.13 min
same,IC50,[19],30 µg/mL
same,zone of inhibition at 25 µg/mL,[20],9.81 mm
same,Time,[21],44.1 min
same,zone of inhibition at 50 µg/mL,[22],9.17 mm
same,Time,[23],35.42 min
same,zone of inhibition at 100 µg/mL,[24],17.7 mm
same,Time,[25],33.85 min
same,zone of inhibition at 50 µg/mL,[26],9.58 mm
same,zone of inhibition at 50 µg/mL,[27],12.2 mm
same,zone of inhibition at 50 µg/mL,[28],10.6 mm
same,zone of inhibition at 100 µg/mL,[29],17.7 mm
COc1ccc(-c2nc(SC)n(C)c(=O)c2C#N)cc1,zone of inhibition at 100 µg/mL,[1],19.1 mm
same,zone of inhibition at 50 µg/mL,[2],11.2 mm
same,zone of inhibition at 100 µg/mL,[3],18 mm
same,IC50,[4],73 µg/mL
same,inhibition,[5],21.3%
same,IC50,[6],58 µg/mL
same,zone of inhibition at 100 µg/mL,[7],8.79 mm
same,zone of inhibition at 25 µg/mL,[8],5.08 mm
same,zone of inhibition at 25 µg/mL,[9],6.19 mm
same,Time,[10],42.65 min
same,zone of inhibition at 100 µg/mL,[11],9.17 mm
same,Time,[12],72.67 min
same,zone of inhibition at 50 µg/mL,[13],13.1 mm
same,zone of inhibition at 25 µg/mL,[14],11.6 mm
same,IC50,[15],53 µg/mL
same,zone of inhibition at 25 µg/mL,[16],9.33 mm
same,zone of inhibition at 25 µg/mL,[17],8.76 mm
same,Time,[18],78.22 min
same,IC50,[19],48 µg/mL
same,zone of inhibition at 25 µg/mL,[20],11.7 mm
same,Time,[21],62.21 min
same,zone of inhibition at 50 µg/mL,[22],8.84 mm
same,Time,[23],54.56 min
same,zone of inhibition at 100 µg/mL,[24],19.8 mm
same,Time,[25],46.56 min
same,zone of inhibition at 50 µg/mL,[26],7.19 mm
same,zone of inhibition at 50 µg/mL,[27],12.8 mm
same,zone of inhibition at 50 µg/mL,[28],12 mm
same,zone of inhibition at 100 µg/mL,[29],14.8 mm
